Screens (PubChem)
Rows were chosen to be rich in hits. Some 4.5% of all compounds tested hit in one or more screens of this group.
MDM2 E3 inh: Mdm2 E3 ligase (human) inhibition; Q00987; actives 0.11% (n = 210,000); cell-based MDM2 ubiquitination luciferase reporter, 2 h; 0 = plate control, 100 = twice control, blank-subtracted; signal enhancement, % at 5 µM;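 active = signal enhancement of 30% or more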;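 note: luminescence tracks abundance of the self-degrading MDM2-luciferase fusion protein; higher signal means inhibition of MDM2 E3 ligase activity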
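Assay system: stable mammalian line carrying autodegrading MDM2–luciferase fusion reporter; Input: 2000 cells in each well; Compound dosing: single-point 5 µM; Schedule: 2 h compound exposure at 37 °C; Signal: SteadyLite luciferase luminescence after 15 min room-temperature reagent incubation; Evaluation: % luminescence enhancement versus blank-corrected plate control mean; Benchmarks: plate controls and plate blanks.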
NF-kB neuron act: raises NF-kB expression in human neuronal cells. AID 1239. fold change at 12.5 µM. NF-kB reporter expression; hits give high values. actives 1.6% (n = 190,000); in the data active = fold change above about 3.3
STAT1 activator: STAT1 signaling activation. NIH 3T3 STAT1-luciferase reporter, IFN-gamma, luminescence; 100% = IFN-gamma alone, no compound. activation (% of control), % at 5.5 µM. actives 2.6% (n = 200,000). AID 932;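 active = activation above the screen-wide mean activation plus 3 SD, cut at about 130% in these data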;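 note: raw ratio to IFN-gamma control signal so 100% means no change and 0% no light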
AHR act: activators of human aryl hydrocarbon receptor | P35869 | actives 2.5% (n = 320,000) | AHR-responsive luciferase reporter cells, luminescence | activation, % at 5 µM | AID 2796; in the data active = activation above about 47%;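 note: 0% = vehicle wells and 100% = reference agonist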
PERK inhibitor: human PERK inhibition, primary cell-based screen | inhibition, % at 5.6 µM | CHO PERK-DD fusion, SEAP luminescence translation reporter | actives 0.17% (n = 220,000) | Q9NZJ5;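 active = inhibition above the mean inhibition of all tested compounds plus 3 SD, set separately per screening campaign, cut at about 2.9% in these data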;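 note: PERK kinase domain activated by AP20187 dimerizer at 100 nM; 0% = DMSO with dimerizer and 100% = rapamycin at 8.4 µM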
Target sequence (Q9NZJ5 whole entry, looked up, the tested form may be a part): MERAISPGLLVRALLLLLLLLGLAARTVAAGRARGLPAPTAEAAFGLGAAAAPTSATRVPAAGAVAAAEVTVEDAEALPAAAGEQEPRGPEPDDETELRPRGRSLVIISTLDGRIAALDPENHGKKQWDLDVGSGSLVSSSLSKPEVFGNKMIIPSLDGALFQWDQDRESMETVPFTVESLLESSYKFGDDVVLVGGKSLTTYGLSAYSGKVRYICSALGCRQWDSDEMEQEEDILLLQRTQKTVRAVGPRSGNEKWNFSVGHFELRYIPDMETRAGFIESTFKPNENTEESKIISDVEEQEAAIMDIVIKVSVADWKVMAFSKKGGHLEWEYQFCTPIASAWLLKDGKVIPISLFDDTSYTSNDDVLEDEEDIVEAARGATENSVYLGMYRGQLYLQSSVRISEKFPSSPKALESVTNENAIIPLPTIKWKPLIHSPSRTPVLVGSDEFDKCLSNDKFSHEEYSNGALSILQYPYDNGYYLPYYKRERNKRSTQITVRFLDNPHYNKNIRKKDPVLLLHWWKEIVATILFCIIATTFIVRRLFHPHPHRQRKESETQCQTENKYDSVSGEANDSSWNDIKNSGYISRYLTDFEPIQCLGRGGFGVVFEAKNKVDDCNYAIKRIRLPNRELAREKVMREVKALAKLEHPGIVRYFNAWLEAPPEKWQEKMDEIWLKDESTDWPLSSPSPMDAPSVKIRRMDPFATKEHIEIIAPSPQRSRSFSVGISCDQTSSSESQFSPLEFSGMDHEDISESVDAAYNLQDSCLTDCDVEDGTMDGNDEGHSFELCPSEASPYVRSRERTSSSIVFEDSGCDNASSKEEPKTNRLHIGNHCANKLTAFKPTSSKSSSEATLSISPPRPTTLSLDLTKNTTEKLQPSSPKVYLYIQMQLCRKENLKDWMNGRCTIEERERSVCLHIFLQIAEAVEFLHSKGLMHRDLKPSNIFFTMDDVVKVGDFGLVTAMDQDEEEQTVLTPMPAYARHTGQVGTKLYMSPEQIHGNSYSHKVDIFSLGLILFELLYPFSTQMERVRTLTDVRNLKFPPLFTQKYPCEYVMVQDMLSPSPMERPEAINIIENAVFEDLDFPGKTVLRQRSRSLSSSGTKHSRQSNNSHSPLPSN
APP 5'UTR act: APP 5'UTR luciferase reporter activation. SH-SY5Y APP 5'UTR luciferase reporter, luminescence; zero percent = DMSO vehicle wells. activation, % at 2 µM. actives 1% (n = 190,000). AID 1276;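 active = activation above a set limit, based on mean plus 3 SD of controls, cut at about 140% in these data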
An asterisk follows results filed as active; . = no result shown.

SMILES	MDM2 E3 inh	NF-kB neuron act	STAT1 activator	AHR act	PERK inhibitor	APP 5'UTR act
Cc1cccc2nc(COc3ccc(Cl)c4cccnc34)cn12	-8	1.4	129*	40	1	38
Clc1ccccc1OCCCCn1ccnc1	-16	0.95	99	74*	1	24
CCOC(=O)c1cc(-c2c(Cl)cccc2Cl)no1	-9	.	.	-1	0	.
CSc1ccc(NS(=O)(=O)c2ccc(-n3cnnn3)cc2)cc1	.	.	.	-1	.	.
Cc1cc(=O)n2[nH]c(-c3ccc(F)cc3)nc2n1	-14	1.5	108	11	0	-8
C=CCn1c(C)cc(C(=O)CSc2n[nH]c(N)n2)c1C	8	1.4	105	50*	0	21
COc1ccc(S(=O)(=O)NC(C)C(=O)NCc2ccccn2)cc1OC (stereo not drawn)	.	.	.	-2	.	.
C=CCNC(=O)c1ccccc1NC(=O)c1ccccc1SC	-7	1	99	77*	1	12
CCOc1ccc2nc(/N=C/c3c(C)[nH]n(-c4ccccc4)c3=O)sc2c1	-14	1.6	115	45	2	.
O=C(N/N=C/c1ccc([N+](=O)[O-])o1)C(O)c1ccccc1 (stereo not drawn)	-11	.	.	0	1	.
CC(=O)Oc1ccc(Oc2ccc(-c3noc(C)n3)cc2)cc1	-13	5.7*	112	1	1	25
O=C(CCNS(=O)(=O)c1ccccc1)NNC(=O)c1cccc(Cl)c1	.	.	.	-1	.	.
COc1ccc(N2C(=O)c3ccccc3NC23CCC(C)CC3)cc1 (stereo not drawn)	.	2	107	1	1	-3
CC(C)C(=O)Nc1ccccc1C(=O)OCC(=O)c1ccc2c(c1)OCCO2	0	0.85	139*	-1	0	31
COc1ccc(NC(=O)c2cccc(F)c2)cc1Cl	-10	2.4	130*	-2	0	30
O=C1NC(c2cccs2)Nc2ccccc21 (stereo not drawn)	-9	1.6	104	52*	1	-10
CC(C)(C)c1ccc(/C=C/C(=O)N2CCOCC2)cc1	.	2.2	132*	21	0	57
CCOc1cc(/C=C2/NC(=O)N(Cc3ccccc3F)C2=O)ccc1O	4	5.9*	104	6	-1	-25
COc1ccc(-c2cc(C(F)(F)F)c3c(n2)sc2c(O)cc(=O)[nH]c23)c(OC)c1	1	0.76	99	70*	1	-9
Cc1ccc(/C=C/c2ccc(=O)n(Cc3ccccc3Cl)n2)cc1	-13	1.4	100	38	0	4
O=C1CN(c2nc(-c3ccccc3)c3ccccc3n2)c2ccccc2N1	-9	1.2	95	61*	0	.
Cc1ccc(NC(=O)c2cncc(Br)c2)cc1S(=O)(=O)N(C)C	-16	1.9	136*	67*	-1	71
CCCn1c(C(C)Nc2nc(-c3ccc(C)cc3)cs2)nc2cc(Cl)c(Cl)cc21 (stereo not drawn)	.	.	.	14	.	.
Cc1nnc(N2C(=O)c3cccc4cccc(c34)C2=O)s1	-11	1	101	68*	0	11
COc1cc(C(=O)NC(=S)Nc2ccccc2N2CCCC2)cc(OC)c1OC	.	.	.	18	.	.
SMILES	MDM2 E3 inh	NF-kB neuron act	STAT1 activator	AHR act	PERK inhibitor	APP 5'UTR act
C/C(=N\Nc1ccc(C)c(Cl)c1)c1cccnc1	.	.	.	54*	.	.
CCCc1ccc2oc(C(=O)NCCc3cnn(C)c3)c(C)c2c1	.	.	.	49*	.	.
CCOc1cc(N2CCOCC2)c(OCC)cc1NC(=O)CSc1ncccc1C(=O)O	.	.	.	0	.	.
Oc1ccc(Cl)cc1-c1cc(-c2ccccc2)n[nH]1	-11	1.8	111	66*	1	36
COC(=O)c1ccccc1NC(=O)Nc1cc(C)ccn1	-46	0.91	97	9	2	0
COc1ccc(-c2csc3ncnc(N4CCN(c5ccc(OC)cc5)CC4)c23)cc1	.	.	.	6	.	.
COC(=O)CSc1nc2ccccc2o1	-10	0.97	110	-1	1	0
O=C(NCc1cccnc1)c1ccc2c(c1)N(Cc1ccccc1)CCS2	-23	.	.	14	1	.
NC(=O)c1ccsc1NC(=O)COC(=O)c1cc(=O)[nH]c2ccccc12	.	.	.	4	.	.
CN1C/C(=C\c2ccc(N3CCOCC3)cc2)C(=O)/C(=C/c2ccc(N3CCOCC3)cc2)C1	10	1.1	101	2	-1	4
COc1ccc(O)c(/C=N/n2c(-c3ccco3)csc2=Nc2cccnc2)c1	-4	0.96	104	12	0	1
CCOC(=O)c1c(C)[nH]c(C(=O)COC(=O)C2CC2C)c1C (stereo not drawn)	-40	4.1*	150*	4	0	180*
O=c1cc(-c2ccccc2)oc2ccccc12	.	.	.	39	.	.
O=C(NC1=NCCS1)c1sc2cc(Cl)cc(Cl)c2c1Cl	-6	1.2	98	7	0	-9
C=CCn1c(C)cc(C(=O)CSc2nc3ccccc3c(=O)[nH]2)c1C	-27	2	134*	9	-1	34
CC(=O)Nc1ccc(C2(c3ccc(NC(C)=O)cc3)C(=O)Nc3ccccc32)cc1	-13	1.2	99	0	0	-13
Cc1ccc(/C=C/C(=O)c2c(C)nc3ccccn23)cc1	-9	3.6*	147*	4	-1	196*
COc1ccc2sc(-c3ccc(N(C)C)cc3)c(C#Cc3cncn3C)c2c1	.	.	.	71*	.	.
O=C(NC(=S)Nc1ccc(NC(=O)c2cccs2)cc1)c1cc2ccccc2o1	-1	1.1	104	2	1	10
c1ccc2c(c1)ncc1cccn12	-6	0.96	102	11	1	10
COc1cc(NC(=O)COC(=O)CCOc2ccc(C)cc2)cc(OC)c1	.	.	.	0	.	.
CC(=O)c1ccc(S(=O)(=O)N2CCN(C(C)=O)CC2)cc1	-3	1.3	102	0	0	21
O=C(COc1ccccc1Br)Nc1ccc2c(c1)OCCCO2	.	.	.	-3	.	.
Cc1ccccc1N=C1Nc2ccccc2CS1	-33	4.6*	126	-9	0	105
Cc1cc(Cl)ccc1OCCCC(N)=O	-23	0.94	100	-1	2	-6
SMILES	MDM2 E3 inh	NF-kB neuron act	STAT1 activator	AHR act	PERK inhibitor	APP 5'UTR act
CCOc1ccc(S(=O)(=O)N2CCN(S(=O)(=O)c3ccc(C(C)=O)cc3)CC2)cc1	.	.	.	1	.	.
CCOC(=O)N1CCN(C(=O)c2cccn3c(=O)c4cc(Cl)ccc4nc23)CC1	-3	1.1	104	91*	-1	17
N#Cc1cc2cc3c(cc2nc1SCC(=O)N1CCCC1)OCCO3	.	.	.	1	.	.
Cc1ccccc1-n1nc2c(c1NC(=O)COc1ccc(Cl)cc1)CS(=O)C2 (stereo not drawn)	-12	0.97	92	2	0	-7
Cn1cnc(S(=O)(=O)N2CCc3ccccc32)c1	-9	0.93	95	5	3.1*	-6
CC1CCCC(C)N1C(=O)COC(=O)c1cc(F)c(F)cc1Cl (stereo not drawn)	.	.	.	0	.	.
CCOC(=O)Cn1c(-c2ccccc2)nc2ccccc2c1=O	-4	1.2	129*	16	0	20
O=C(NCc1ccncc1)Nc1ccc2c(c1)OCO2	-17	1.2	102	40	0	10
